Experimental data reported in paper PMC8245858 (Acta Pharmaceutica Sinica. B, 2021).
Blank lines part the entries; values can stand above or below the compound they belong to.

Tests used:
SLC7A11 = test: qRT-PCR of SLC7A11 mRNA; assay type: cell-based, human; conditions: MGC-803 and MKN-45 cells, 24 h
MGC-803 and MKN-45 cells [1] = test: Intracellular ferrous iron; assay type: cell-based, human; conditions: 24 h
Method in brief: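 Cells in 60-mm dishes exposed to test compound for 24 h, alone or with 3-MA. Cells are then collected and homogenised in iron assay buffer, and ferrous iron is measured with a commercial iron assay kit per the maker's protocol. Mean ± SD (n = 3), three independent experiments, biological duplicates.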

GPX4 [2] = test: qRT-PCR of GPX4 mRNA; assay type: cell-based, human; conditions: MGC-803 and MKN-45 cells, 24 h
[3] = test system: gastric cancer cell lines MGC-803, HGC-27, SGC-7901, MKN-45, AGS and BGC-823; test: Cell proliferation by sulforhodamine B; assay type: cell-based, human; conditions: 72 h
Method in brief: (§1)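 SRB assay after 72 h exposure. OD read at compound addition (ODstart) is subtracted: relative growth = (ODtreated − ODstart)/(ODcontrol − ODstart); inhibitory rate (%) = (ODcontrol − ODtreated)/(ODcontrol − ODstart) × 100. GI50 obtained per cell line. Mean ± SD (n = 3), three independent experiments, biological duplicates.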

[4] = Metabolic stability in human liver microsomes; assay type: in vitro ADME
MGC-803 and MKN-45 cells [5] = test: Lipid peroxidation using C11-BODIPY581/591; assay type: cell-based, human; conditions: 6 h
Method in brief: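 After 6 h exposure in 6-well plates, cells are collected and resuspended in PBS with 2 μmol/L C11-BODIPY581/591 for 30 min at 37 °C, then read by flow cytometry. For MGC-803: three independent experiments with biological duplicates, one-way ANOVA.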

[6] = Metabolic stability in dog liver microsomes; assay type: in vitro ADME
MGC-803 cells [7] = test: Intracellular ROS, DCFH-DA staining, flow cytometry; assay type: cell-based, human; conditions: 24 h
Method in brief: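 MGC-803 cells exposed to test compound with or without N-acetylcysteine for 24 h, stained with DCFH-DA and analysed by flow cytometry. Groups compared by two-way ANOVA.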

[8] = Metabolic stability in rat liver microsomes; assay type: in vitro ADME
[9] = Caco-2 permeability assay; assay type: in vitro ADME, human; conditions: human; for efflux ratio: Caco-2; for Papp: Mean ± RSD, n = 2
Caco-2 monolayer = test: Caco-2 permeability assay; assay type: in vitro ADME, human; conditions: from A to B
GPX4 [10] = test: GPX4 expression in PDX tumor tissues by IHC; assay type: in vivo, NOD-SCID mice; conditions: sensitive PDX models PDX-01, PDX-02 and PDX-03, end of treatment
GES1 = test: Cell proliferation by SRB assay, gastric epithelial cell line; assay type: cell-based, human; conditions: 72 h
Method in brief: as §1

[11] = Pharmacokinetic parameters in rats; assay type: in vivo; conditions: male, SD, rat, plasma, iv, 20 mg/kg
Method in brief: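 Study run by a contract laboratory in male SD rats, n = 3. Parameters taken from mean plasma concentration–time curves.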

[12] = Metabolic stability in monkey liver microsomes; assay type: in vitro ADME
[13] = Metabolic stability in mouse liver microsomes; assay type: in vitro ADME
MGC-803 cells [14] = test: Cell cycle, PI staining and flow cytometry; assay type: cell-based, human; conditions: MGC-803, 48 h
Method in brief: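 MGC-803 cells exposed to test compound for 48 h, stained with PI and analysed by flow cytometry with quantification. Mean ± SD (n = 3) from three independent experiments with biological duplicates.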

MGC-803 xenograft = test: Gastric cancer cell line-derived xenograft; assay type: in vivo, nude mice; conditions: for pathologic examination of heart, liver, spleen, lung and kidney: compared with the saline group, end of treatment
Method in brief: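 Male nude mice (6–8 weeks) get MGC-803 cells subcutaneously in the right flank. Body weight recorded every two days. After final dose, liver, kidney, lung, heart and spleen taken for histopathology.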

[15] = Caco-2, Papp (A‒B), direction A‒B
[16] = Caco-2, Papp (B‒A), direction B‒A

Structure (SMILES): O=c1[nH]cc(F)c(=O)[nH]1 [Compound 5-FU, 5-fluorouracil, reference compound]
pathologic examination of heart, liver, spleen, lung and kidney (MGC-803 xenograft): no observed adverse effects

Structure (SMILES): CC(C)Oc1ccc(C(=O)Cn2ccnc2)cc1-n1c(CN2CCN(C(=O)COc3ccc(Cl)cc3)CC2)nc2ccccc2c1=O [IKE, imidazole ketone erastin, reference compound]
effect on cell growth, compound alone ([3]; MGC-803 and MKN-45 cells, SRB): no effect

Structure (SMILES): CC(C)NCC(O)COc1cccc2ccccc12 (centres unmarked) [Propranolol]
efflux ratio [9]: 0.7
Papp [9, 15]: 28.3 ± 0.43 ×10⁻⁶ cm/s
Papp [9, 16]: 18.5 ± 0.3 ×10⁻⁶ cm/s

The next lines start with results.

GI50 ([3]; Homo sapiens): 880 to 3330 nM
half-life at 1 μmol/L [4]: 34.9 min
microsomal CLint at 1 μmol/L [4]: 99.4 µL/min/mg
half-life at 1 μmol/L [6]: 32.2 min
microsomal CLint at 1 μmol/L [6]: 108 µL/min/mg
half-life at 1 μmol/L [8]: 31.2 min
microsomal CLint at 1 μmol/L [8]: 111 µL/min/mg
efflux ratio [9]: 0.2
Papp [9, 15]: 16.1 ± 1.01 ×10⁻⁶ cm/s
Papp [9, 16]: 3.3 ± 0.3 ×10⁻⁶ cm/s
permeability class against the Caco-2 monolayer (Caco-2 monolayer): moderately permeable compound
GI50 in GES1 relative to gastric cancer cells (GES1): at least five-fold higher
AUC(0-inf) [11]: 14800 ± 1330 ng·h/mL
AUC(0-t) [11]: 14800 ± 1320 ng·h/mL
Cmax [11]: 18300 ± 1420 ng/mL
MRT last [11]: 92.4 ± 7.8 min
Vd [11]: 7.73 ± 1.46 L/kg
half-life [11]: 236 ± 28.8 min
half-life at 1 μmol/L [12]: 23.5 min
microsomal CLint at 1 μmol/L [12]: 148 µL/min/mg
half-life at 1 μmol/L [13]: 23.7 min
microsomal CLint at 1 μmol/L [13]: 146 µL/min/mg
Structure (SMILES): C=C1C(=O)[C@@]23C(C(=O)C[C@@H]1[C@H]2OC(=O)[C@@H](N)C(C)C)[C@]12CCCC(C)(C)C1C[C@H]3OC2=O (stereo partly drawn) [a2, (6R,6aR,9S,11bS,14R)-4,4-Dimethyl-8-methylene-7,11,12-trioxododecahydro-1H-6,11b-(epoxymethano)-6a,9-methanocyclohepta[a]naphthalen-14-yl valinate]
mRNA level of SLC7A11 (SLC7A11): increased
ferrous iron accumulation (MGC-803 and MKN-45 cells [1]): significantly increased
mRNA level of GPX4 (GPX4 [2]): dose-dependently reduced
lipid ROS production (MGC-803 and MKN-45 cells [5]): dose-dependently elevated
level of ROS (MGC-803 cells [7]): markedly elevated
expression of GPX4 in tumor tissues (GPX4 [10]): decreased expression of GPX4
cell population in the G2/M phase (MGC-803 cells [14]): significantly increased
tumor growth (MGC-803 xenograft; 5, 10, 20 mg/kg once a day for 21 days, tail vein injection): dose- and time-dependently inhibited tumor growth
anti-tumor efficacy compared with 5-FU (15 mg/kg) (MGC-803 xenograft; a2 at 10 or 20 mg/kg, once a day for 21 days): more potent than that of the positive control drug 5-FU
pathologic examination of heart, liver, spleen, lung and kidney (MGC-803 xenograft): no observed adverse effects
effect on mouse body weight (MGC-803 xenograft; once a day for 21 days, compared to 5-FU): fewer effect

efflux ratio [9]: 197
Papp [9, 15]: 0.13 ± 0.02 ×10⁻⁶ cm/s
Papp [9, 16]: 24.7 ± 0.1 ×10⁻⁶ cm/s
Structure (SMILES): C[C@H]1O[C@@H](O[C@H]2[C@@H](O)C[C@H](O[C@H]3[C@@H](O)C[C@H](O[C@H]4CC[C@@]5(C)[C@H](CC[C@@H]6[C@@H]5C[C@@H](O)[C@]5(C)[C@@H](C7=CC(=O)OC7)CC[C@]65O)C4)O[C@@H]3C)O[C@@H]2C)C[C@H](O)[C@@H]1O [Digoxin]
